High-throughput results from PubChem.
MLL AF4-AF9 inh = inhibitors of human MLL-AF4/AF9 interaction. P42568. AlphaScreen, biotin-AF4 peptide binding to FLAG-AF9. inhibition, % at 10 µM. 350,000 tested, 0.47% active;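 active = every replicate reaching a set inhibition limit, whatever the replicate mean, cut at about 25% in these data; inconclusive = mean inhibition reaches that limit but some replicates miss it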;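 also: 0% = plate neutral control median and 100% = total signal loss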
Target sequence (P42568 whole entry, looked up): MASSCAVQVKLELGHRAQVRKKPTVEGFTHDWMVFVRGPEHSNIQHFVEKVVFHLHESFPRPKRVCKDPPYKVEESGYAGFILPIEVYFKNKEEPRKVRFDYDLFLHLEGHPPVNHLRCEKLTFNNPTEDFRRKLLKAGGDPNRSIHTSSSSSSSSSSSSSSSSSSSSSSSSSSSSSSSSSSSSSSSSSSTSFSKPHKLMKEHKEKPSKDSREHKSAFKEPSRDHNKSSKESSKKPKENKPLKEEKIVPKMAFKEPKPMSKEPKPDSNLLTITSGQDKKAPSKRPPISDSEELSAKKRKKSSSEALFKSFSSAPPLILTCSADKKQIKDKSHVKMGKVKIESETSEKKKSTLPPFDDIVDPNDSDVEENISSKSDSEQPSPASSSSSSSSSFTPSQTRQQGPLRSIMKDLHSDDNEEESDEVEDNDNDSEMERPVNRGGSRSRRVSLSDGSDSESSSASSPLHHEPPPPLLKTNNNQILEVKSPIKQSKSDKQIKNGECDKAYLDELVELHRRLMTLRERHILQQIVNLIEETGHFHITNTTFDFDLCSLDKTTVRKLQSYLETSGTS
PfHsp90 yeast 2 = inhibits growth of yeast expressing Plasmodium falciparum Hsp90. S. cerevisiae expressing PfHsp90, BacTiter-Glo ATP, 48 h; yeast lacking PDR1 and PDR3 efflux regulators. inhibition, % at 9.4 µM. 310,000 tested, 0.32% active. AID 504621;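 active = every replicate shows inhibition above about 80%, whatever the replicate mean, limit read from the data; inconclusive = mean inhibition reaches the set limit but some replicate falls short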;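 also: 0% = DMSO neutral controls and 100% = 20 µM radicicol positive controls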
Cneo AK release = Cryptococcus neoformans lysis via adenylate kinase release. C. neoformans lysis, adenylate kinase release luminescence, 4 h; normalised: neutral wells 0, clomiphene wells 100. lysis activity, % at 15 µM. 360,000 tested, 0.2% active;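 active = mean lysis activity across replicates of at least 80%, whatever share of replicates individually reach that level; inactive = mean lysis activity below 80%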
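Schedule: static 4 h at 37 °C with compound, 1 h detection; system: C. neoformans cells; benchmarks: Clomiphene as positive control; buffer or medium: fresh YPD medium; measure: luminescence rise reflecting yeast cell lysis; measured by: luminescent adenylate kinase detection reagent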
S100A4 MyoIIA = inhibitors of human S100A4 binding to myosin IIA peptide | P26447 | S100A4/TAMRA-MyoIIA peptide fluorescence polarization | inhibition, % at 10.7 µM | 360,000 tested, 0.14% active | AID 652163;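 active = mean inhibition of at least 70% across replicates, with every replicate also reaching that level; inconclusive = mean inhibition reaches 70% but some replicates fall short; inactive = mean inhibition below 70%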
Target sequence (P26447 whole entry, looked up): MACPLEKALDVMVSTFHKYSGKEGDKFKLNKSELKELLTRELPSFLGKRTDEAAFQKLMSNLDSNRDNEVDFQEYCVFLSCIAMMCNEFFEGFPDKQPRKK
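Test system – S100A4 monomer (human) · Compound – single-point compound testing · Schedule – 5 min incubation before reading · Probe or stimulus – TAMRA-labelled myosin IIA heavy-chain peptide probe, 5 nM · Benchmarks – neutral control DMSO, positive control TFP · Medium – Calcium-containing HEPES buffer, pH 7.2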
DENV2 CPE = protects cells from dengue virus 2 cytopathic effect; DENV2-infected cells, cytopathic effect rescue, plate reader; CPE inhibition, % at 9.99 µM; 350,000 tested, 1.7% active; AID 651640; in the data active = CPE inhibition above about 20%, passing the limit was not always enough; inconclusive = no clear call, values can overlap the other calls; tested in BHK-21 cells;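 also: 0% = median of neutral control wells and 100% = median of positive control wells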
rRNA inh HTS = selective bacterial rRNA inhibition in E. coli. E. coli WT GFP vs humanized-ribosome RFP mutants, fluorescence, 24 h; hits give low values; DMSO median 0, no signal -100. GFP signal change (wild-type ribosome), % (concentration not given with the values). 350,000 tested, 1.6% active;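 active = significant combined selectivity score with lowered wild-type GFP, culture density cut under 30%, mutant RFP and density less affected; inactive = any of these conditions unmet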
* hit, by the source's call; ? = inconclusive; . = not tested or not shown; ! = not confirmed by another sample. Most compounds without a hit are left out; they make up all but 3.2% or so of the library.

SMILES | MLL AF4-AF9 inh | PfHsp90 yeast 2 | Cneo AK release | S100A4 MyoIIA | DENV2 CPE | rRNA inh HTS
C[C@@H]1CN([C@@H](C)CO)C(=O)c2cc(N(C)C)ccc2O[C@H]1CN(C)C(=O)Nc1ccc(F)cc1 | 0 | . | 5 | 4 | 35* | -1
Cc1ccccc1NC(=O)/C(=C/c1cccs1)NC(=O)c1ccco1 | 1 | 16 | . | 49 | 27* | 4
N#Cc1ccc(-c2ccc([C@H]3[C@H](CO)N4CCCCN(S(=O)(=O)c5ccccc5)C[C@@H]34)cc2)cc1 | 1 | . | -1 | 6 | 34* | -23
C[C@@H]1CN([C@H](C)CO)C(=O)c2cc(NS(=O)(=O)c3cccs3)ccc2O[C@@H]1CN(C)S(=O)(=O)c1cccs1 | . | . | . | . | . | -2
CN1C(=O)c2cc(NC(=O)Nc3ccccc3F)ccc2OC[C@@H]2O[C@H](CC(=O)O)CC[C@@H]21 | . | . | 1 | . | 4 | 0
CN(C)C(=S)NC(=O)C12CC3CC(C)(CC(C)(C3)C1)C2 | 0 | 10 | . | -1 | 6 | 6
CC(C)[C@H]1CCc2cnnn2COC[C@@H](c2ccccc2)NC1=O | . | . | . | . | . | 5
CCCN1[C@H](CO)[C@H](c2ccc(C3=CCCCC3)cc2)[C@@H]1CNC(=O)COC | -1 | . | . | -1 | 1 | 0
CCC(=O)N1CCCCN2[C@H](C1)[C@H](c1ccc(-c3cccnc3)cc1)[C@@H]2CO | 0 | . | 51 | 6 | 38* | 3
CCOc1ccc(NC(=S)N=Nc2c(O)[nH]c3ccccc23)cc1 | 3 | -14 | . | 0 | -5 | -11
N#Cc1ccc(-c2ccc3c(c2)[C@H]2[C@H](CCN2S(=O)(=O)c2cccc(F)c2)[C@@H](CO)N3)cc1 | 2 | . | -10 | 4 | 12 | -7
CC(C)C#Cc1ccc2c(c1)O[C@H](CN(C)C)[C@@H](C)CN([C@@H](C)CO)S2(=O)=O | 3 | . | -1 | 9 | 9 | 2
C[C@H](CO)N1C[C@H](C)[C@H](CN(C)C)Oc2c(NC(=O)c3cnccn3)cccc2C1=O | -2 | . | -2 | 2 | 8 | 0
C/C=C/c1ccc2c(c1)O[C@@H](CN(C)C)[C@@H](C)CN([C@H](C)CO)S2(=O)=O | -1 | . | 2 | -3 | 14 | -1
Cc1noc(C)c1NC(=O)N(C)C[C@@H]1Oc2ncc(C#Cc3ccccc3)cc2C(=O)N([C@H](C)CO)C[C@@H]1C | 3 | . | 2 | -31 | 17 | -2
O=C(CCCSc1nc2ccccc2[nH]1)NC(c1ccccc1)c1ccccc1 | -1 | 4 | . | -3 | -1 | -40*
C[C@@H]1CCCCO[C@@H](CN(C)C)[C@@H](C)CN([C@@H](C)CO)C(=O)c2cc(NC(=O)C3CCCCC3)ccc2O1 | -3 | . | -3 | 10 | 11 | 1
O=S(=O)(c1ccccc1)N1C[C@@H]2[C@H](c3ccccc31)[C@H](CO)N2Cc1ccccc1 | 0 | . | 1 | ? | 19 | -25*
C[C@@H]1ON(C)[C@H]2C[C@H]3c4[nH]c5c(-c6ccccc6)cccc5c4CCN3C[C@@H]12 | . | . | . | -10 | 0 | -26*
Cc1cccc(C(=O)OCC(=O)NCc2ccc(Cl)cc2)c1 | -1 | . | 1 | 1 | 29* | 2
CC(=O)NC[C@H]1[C@@H](c2ccc(C3=CCCC3)cc2)[C@@H](CO)N1C(=O)NC(C)C | . | . | 120* | . | ? | 0
O=C(NC12CC3CC(CC(C3)C1)C2)N1CCN(c2ccccn2)CC1 | -2 | 19 | -2 | 3 | 2 | -19
COc1ccc(S(=O)(=O)Nc2ccc3c(c2)C(=O)N([C@@H](C)CO)C[C@H](C)[C@H](CN(C)S(=O)(=O)c2ccc(Cl)cc2)O3)cc1 | . | . | -1 | . | 15 | 0
O=C(Cc1ccncc1)Nc1ccc2c(c1)[C@@H]1C[C@H](CC(=O)NC3CCCC3)O[C@@H](CO)[C@@H]1O2 | 0 | . | 6 | 4 | 13 | 7
COc1ccc2sc(N(CCN(C)C)C(=O)/C=C/c3cccs3)nc2c1 | 33* | -12 | . | -3 | -1 | -20
SMILES | MLL AF4-AF9 inh | PfHsp90 yeast 2 | Cneo AK release | S100A4 MyoIIA | DENV2 CPE | rRNA inh HTS
O=C1N=C(N2CCN(c3ccccc3)CC2)S/C1=C\c1ccco1 | 2 | -6 | . | 2 | -1 | -9
C[C@@H]1CN([C@@H](C)CO)C(=O)Cc2cc(NC(=O)CCCCCC(=O)Nc3ccccc3N)ccc2O[C@H]1CN(C)C(=O)Nc1ccc2c(c1)OCO2 | -1 | . | . | 8 | -4 | 4
Cc1ccc(-c2cc(C(=O)O)c3ccccc3n2)s1 | -1 | -15 | -8 | 0 | 3 | -4
CO[C@@H]1CN(C)C(=O)c2cc(NC(=O)c3ccccc3)ccc2OC[C@H](C)N(C(=O)C2CC2)C[C@@H]1C | 2 | . | -2 | -11 | 95* | -4
CC(=O)OC1CC(c2cc(C(C)(C)C)c(O)c(C(C)(C)C)c2)=NO1 (configuration not stated) | -1 | -13 | . | -2 | -2 | -21*
Cc1n(Cc2ccccc2)c2ccccc2[n+]1Cc1ccccc1 | -2 | 14 | -7 | 1 | -2 | -34*
COc1ccc(NC(=O)N2[C@@H]3CNC[C@H]2C3c2ccc(-c3ccc(C)cc3)cc2)cc1 (some centres not stated) | 13 | . | . | -17 | 33*! | -61
Cc1ccc(S(=O)(=O)NC(=O)C2(C)CCN2C(=O)CCc2ccc(Cl)cc2Cl)cc1 (configuration not stated) | 0 | . | 1 | -1 | 1 | -16
C[C@H]1CN([C@@H](C)CO)S(=O)(=O)c2ccc(-c3ccc(C(=O)N(C)C)cc3)cc2O[C@H]1CN(C)C(=O)Cc1ccccn1 | -3 | . | 3 | 0 | 3 | -3
Cc1ccc(CC2C(=O)N(c3ccccc3)C(=O)C2C)cc1 (configuration not stated) | -2 | 19 | 1 | -6 | -1 | -4
COc1ccc2c3c(n(C)c2c1)[C@@H](CO)N(C(=O)c1cccnc1)CC31CCN(S(=O)(=O)c2ccccc2)CC1 | 1 | . | . | . | 39* | -2
COc1ccc(O)c(/C=N/NC(=S)Nc2cccnc2)c1 | 5 | -10 | . | -3 | -1 | -28*
C[C@@H]1CN([C@@H](C)CO)C(=O)Cc2cc(NC(=O)Nc3cccc4ccccc34)ccc2O[C@@H]1CN(C)S(=O)(=O)c1cccs1 | . | . | 95* | . | . | -2
C[C@@H]1CCCCO[C@H](CN(C)Cc2ccc(C(F)(F)F)cc2)[C@H](C)CN([C@H](C)CO)C(=O)c2cc(NC(=O)CCC(F)(F)F)ccc2O1 | 3 | . | 0 | 7 | -9 | -3
Cc1noc(C)c1S(=O)(=O)Nc1ccc2c(c1)C(=O)N([C@@H](C)CO)C[C@@H](C)[C@H](CN(C)S(=O)(=O)c1ccccc1)OCCCC[C@@H](C)O2 | 0 | . | 0 | 0 | 94* | -3
